EWS-Fli block – blocks EWS/Fli oncoprotein-driven transcription. A673 NR0B1-luciferase reporter, viability-normalised. inhibition, % at 12.6 µM. 350,000 compounds, 0.67% hits;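 active = mean inhibition of at least 50% after viability correction, with every replicate also passing that limit; inconclusive = mean reaches 50% but only one of two replicates passes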;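 note: firefly luciferase signal divided by Alamar Blue viability fluorescence both relative to DMSO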
FN deposition inh – fibronectin deposition inhibition; AH1F fibroblasts, Alexa488-fibronectin deposition fluorescence, overnight; inhibition, % at 12.6 µM; 350,000 compounds, 0.086% hits;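 active = mean inhibition across replicates of 30% or more, regardless of how many single replicates reach that level; inconclusive = mean under 30% yet at least half of replicates reach 30%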;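 note: positive control wells lacked labelled fibronectin entirely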
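Material: AH1F fibroblast monolayer depositing Alexa488-labelled fibronectin into matrix / Amount: 10000 AH1F cells per well / Signal: fluorescence 485/525 nm / Medium: DMEM, 2% serum / Compound: single dose, pinned / Incubation: 1 h cell adhesion before compound, then overnight fibronectin incubation / Reagent: Alexa488-FN, 24 nM final / Read-out: inhibition of fibronectin deposition signal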
XiGFP reactiv – activators of X-chromosome reactivation in mouse fibroblasts. activation, % at 7.58 µM. 360,000 compounds, 0.055% hits. XiGFP mouse fibroblasts, % GFP-positive cells imaging, 3 d; cells co-treated with 5-aza-dC sensitizer; scaled so ellipticine positive control = 100%. AID 743238;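 active = mean normalized replicate activation at least 10% and every replicate at or above 10%; inconclusive = only one of the two criteria met; inactive = mean below 10% and not all replicates reach 10%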;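 note: 0% = median of on-plate neutral control wells and 100% = ellipticine 6 µM median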
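Material: XiGFP fibroblasts, SV40-immortalized. Buffer or medium: DMEM plus 5-aza-dC sensitizer. Compound: single concentration per compound, delivered by pin transfer. Times: 3 days compound exposure. Controls: ellipticine 6 µM.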
TROY NFkB inh – blocks TROY-dependent signaling in reporter cells; inhibition, % at 10 µM; 360,000 compounds, 0.98% hits; Q293 LMP1-TROYcd NF-kB luciferase reporter, 4 h;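 active = compounds whose plate-normalised and pattern-corrected inhibition of the luciferase reporter signal at the single screening dose is 50% or more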
LGR2 inh – Drosophila LGR2 receptor signaling inhibition. inhibition, % at 9.99 µM. 380,000 compounds, 0.35% hits. HEK293 LGR2, CRE-luciferase, bursicon-stimulated, 4 h;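 active = drop in luminescence signal, shown as inhibition above about 50% in the replicate tests, limit read from the data, passing the limit was not always enough; inconclusive = probably only some replicates passing the limit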;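 note: agonist challenge used bursicon conditioned medium at about half maximal strength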
TWEAK-Fn14 inh – TWEAK-Fn14 signaling inhibition | 360,000 compounds, 2% hits | TWEAK-stimulated Fn14 reporter cells, luciferase luminescence, 8 h | AID 1159606 | inhibition, % at 10 µM; in the data active = inhibition above about 50%
Starred values were filed as active, the others as inactive; ? = inconclusive; / = no result shown; ! = not active in a repeat. Most compounds without a hit are left out; they make up all but 2.3% or so of the library.

SMILES	EWS-Fli block	FN deposition inh	XiGFP reactiv	TROY NFkB inh	LGR2 inh	TWEAK-Fn14 inh
COc1ccc(N=CC2=C(O)c3ccccc3C2=O)cc1	/	0.7	/	73.8*	/	97.5*
CSCCOC(=O)C1=C(C)NC(=O)NC1c1ccc2c(c1)OCO2 (stereo unspecified)	12.9	0.7	0.3	7.6	-3.2	-5.5
NC1=NC[C@H](c2ccccc2)N1CC1CCCCC1	-0.5	-5.3	-0.1	6.5	5.8	9.4
C=C1C(=O)[C@]23C[C@H]1CC[C@H]2[C@]1(C)[C@@H](OC(C)=O)CC[C@@](C)(C(=O)O)[C@H]1C[C@@H]3O	38.1	2.0	4.7	27.0	31.8	79.0*
Cc1ccccc1C(=O)Oc1cccc(Nc2ncnc3ccccc23)c1	/	/	/	51.0*	/	53.0*
C[C@@H]1CN([C@H](C)CO)C(=O)Cc2cc(NS(=O)(=O)c3ccccc3)ccc2O[C@H]1CN(C)CC1CC1	2.1	/	-0.8	/	-12.8	/
O=C(O)C[C@H]1C[C@@H]2c3cc(NC(=O)Nc4ccccc4F)ccc3O[C@@H]2[C@@H](CO)O1	0.6	/	0.2	/	-2.5	/
Cn1c(N)c(C(=O)COC(=O)c2ccccc2C(=O)c2ccc(Cl)c([N+](=O)[O-])c2)c(=O)n(C)c1=O	/	/	/	65.1*	/	87.7*
COC(=O)C1CCN(C(=O)COC(=O)c2ccc(OC)c(S(=O)(=O)N3CCCc4ccccc43)c2)CC1	-17.8	9.5	0.0	33.6	5.0	50.7*
Cc1ccc(Nc2nc(Cl)nc(N(C)C#N)n2)cc1	/	/	/	8.7	1.4	89.5*
COc1ccc(S(=O)(=O)N(C)C[C@@H]2OCCCC[C@H](C)Oc3ccc(NC(=O)Nc4ccc5c(c4)OCO5)cc3C(=O)N([C@H](C)CO)C[C@@H]2C)cc1	1.8	/	5.4	/	19.0	/
CCc1cc2c(Sc3nc4ccccc4s3)ncnc2s1	/	/	/	-21.1	-3.4	94.5*
COC(=O)N(C)C[C@@H]1OCc2ccccc2-c2c(n(C)c3ccccc23)C(=O)N([C@@H](C)CO)C[C@@H]1C	-14.5	5.2	0.1	/	-1.2	/
C[C@@H]1CN([C@@H](C)CO)C(=O)c2ccccc2-c2ccccc2CO[C@@H]1CN(C)Cc1ccc(Oc2ccccc2)cc1	/	13.5	0.2	/	/	/
O=C(Cc1nnc(NC(=O)c2ccccc2)s1)N/N=C/c1ccc(O)cc1	2.6	-11.4	0.0	-3.8	-9.5	58.2*
O=c1cc(Nc2ccc3c(c2)OCCO3)[nH]c(=O)n1C1CCCCC1	/	-1.9	/	14.3	-11.2	36.0
O=C(CC(=O)c1cc(Cl)ccc1O)c1ccccc1	-3.0	/	/	-36.4	-55.8	-15.7
CC[C@@H]1C/C=C\C[C@@H](C(C)C)NC(=O)CCC(=O)N1	/	5.9	0.2	/	/	/
Cc1ccc(-n2ncc(Br)c(Br)c2=O)cc1	/	/	/	68.7*	/	78.3*
COc1ccc2cc3c(N)nn(C(=O)c4ccc(F)cc4)c3nc2c1	-28.9	-1.3	0.0	38.3	10.8	55.4*
C=C1C(=O)[C@]23C[C@H]1CC[C@H]2[C@]1(C)[C@@H](OC(C)=O)CC[C@@](C)(C(=O)OC)[C@H]1C[C@@H]3OC(C)=O	61.4*	/	-0.1	23.6	29.4	84.5*
CCOC(=O)c1ccc(N=c2sc(C(=O)OC)cc(=O)n2CCCN2CCOCC2)cc1	-1.6	-2.7	0.0	8.2	27.0	22.5
O=C(O)c1cccc(-n2cccc2/C=C2/NC(=O)N(c3ccc(Cl)cc3)C2=O)c1	-7.4	-2.8	0.0	-39.3	-10.2	45.6
O=C(C[C@H]1CC[C@H]2[C@@H](COC[C@H](O)CN2C(=O)c2ccccc2F)O1)NCc1ccc(F)cc1	3.8	1.6	0.0	/	19.5	/
CCCCC(CCC(=O)O)(C(=O)OCC)c1csc(Nc2ccccc2)n1 (stereo unspecified)	/	/	/	9.1	/	-5.0
CCc1ccc(OCC(=O)c2c(O)c3ccccc3oc2=O)cc1	-0.3	2.2	-0.1	58.7*	11.3	15.8
CCN1CCN(Cc2ccc(NC(=O)c3cc(NC(=O)C(=O)c4c[nH]c5ccccc45)cc(OC)c3)cc2C(F)(F)F)CC1	54.2*	1.9	-0.1	-4.3	-22.6	75.5*!

High-throughput results deposited in PubChem BioAssay by several laboratories.
